In PubChem BioAssay AID504653 (Molecular Libraries Program, Specialized Chemistry Center, …, 2011) one finds maximal fold activation data, which are given here for 17 compounds.

Calls of active or inactive are those of the source.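 Rule for the calls: active = caspase 3/7 peak fold activation above 5 at a dose under 20 µM within 7 h; inactive = the rest.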

The subject of the test is SW403 caspase-3/7 Glo luminescence, 7 h. Briefly: apoptosis induction by VCP inhibitors – cell-based, mechanism study for p97 inhibitor project (AID 504653). The conditions noted are these: stronger effect = higher value. The gist of the method:
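test system = SW403 cells | control set = 1 % DMSO reference | schedule = 7 h compound exposure, then 1 h reagent incubation at room temperature | technique = Caspase-3/7 Glo reagent, luminescence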
Take `COc1cccc2c(NCc3ccccc3)nc(Nc3nc4ccccc4n3C)nc12`: the maximal fold activation is 16. For the compound `Brc1cccc(CNc2nc(NCc3ccccc3)c3ccccc3n2)c1`, the maximal fold activation is 18. Then `FC(F)(F)c1ccc(CNc2nc(NCc3ccccc3)c3ccccc3n2)cc1`, with 26. Next, `Fc1cccc(CNc2nc(NCc3ccccc3)c3ccccc3n2)c1`: 5.9 (inactive). Next, `OCCOc1cccc2c(NCc3ccccc3)nc(N3CCOc4ccccc43)nc12`: 1.3 (inactive); `Clc1cccc(Nc2nc(NCc3ccccc3)c3ccccc3n2)c1`: 7.3 (inactive); `COc1cccc2c(NCc3ccccc3)nc(-n3c(N)nc4ccccc43)nc12`: 29.

In the case of `COc1cccc2c(NCc3ccccc3)nc(NCc3cccs3)nc12`, the maximal fold activation is 24. Next, `CCN(CC)CCOc1cccc2c(NCc3ccccc3)nc(N3CCOc4ccccc43)nc12`: 8 (inactive); `c1ccc(CNc2nc(N3CCOc4ccccc43)nc3ccsc23)cc1`: 1.4 (inactive); `COc1cccc2c(NCc3ccccc3)nc(N3CCOc4ccccc43)nc12`: 1.6 (inactive). Next, `COc1cccc2c(NCc3ccccc3)nc(NCc3ccccc3)nc12`: 12 (inactive); `c1ccc(CNc2nc(N3CCOc4ccccc43)nc3ccccc23)cc1`: 1.6 (inactive).

As to `COc1cccc(CNc2nc(NCc3ccccc3)c3ccccc3n2)c1`, the maximal fold activation was 3.3 (inactive).

As for `Cc1ccc(CNc2nc(NCc3ccccc3)c3ccccc3n2)cc1`, the maximal fold activation was 13 (inactive). Next, `COc1cccc2c(NCc3ccccc3)nc(-n3c(N)nc4cc(Cl)c(Cl)cc43)nc12`: 1.6 (inactive); `Fc1cccc(Nc2nc(NCc3ccccc3)c3ccccc3n2)c1`: 15 (inactive).
